Calls of active or inactive are those of the source. The calls are words filed in the database; no cut-off is given here.
How the values were obtained:
[1] = target: Isocitrate dehydrogenase [NADP] cytoplasmic (Homo sapiens, UniProt O75874, R132H); experiment: Competitive inhibition of IDH1-R132H mutant (unknown origin) using a-ketoglutarate and NADPH as substrate by steady state kinetic analysis
How it was run: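 IDH1-R132H in buffer of 150 mM NaCl, 20 mM Tris–Cl pH 7.5, 10 mM MnCl₂, 150 μM β-NADPH, 0.03% (w/v) BSA; α-ketoglutarate varied to reach maximal activity; steady-state kinetic parameters fitted with an enzyme kinetics module.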

[2] = tested on: Isocitrate dehydrogenase [NADP] cytoplasmic (Homo sapiens), O75874 [R132H]; experiment: Inhibition of IDH1-R132H mutant in human MCF10A cells assessed as decrease in 5-methylcytosine level at 5 uM incubated for 24 hrs by DAPI staining based fluorescence microscopy; type: cell-based; details: MCF-10A
How it was run: (§1)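 Isogenic IDH1 (+/+) and (+/R132H) MCF10A cells on coverslips (5 × 10⁴ per well), 16 h at 37 °C, then 5 μM compound for 24 h; fixed in 4% paraformaldehyde, blocked, stained overnight with anti-5mC, 5hmC or 5fC antibodies; FITC secondary with DAPI, imaged by fluorescence microscopy.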

[3] = tested on: Isocitrate dehydrogenase [NADP] cytoplasmic (Homo sapiens), O75874 [R132H]; experiment: Inhibition of IDH1-R132H mutant in human MCF10A cells assessed as decrease in histone H3 trimethylated lysine level (H3K79me3) at 5 uM incubated for 30 mins by Western blotting method; type: cell-based; details: MCF-10A
How it was run: (§2)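 Isogenic IDH1 (+/R132H) MCF10A cells, compared with IDH1 (+/+) cells, given 5 μM compound; lysed in SDS buffer, protein by BCA, SDS-PAGE, PVDF transfer; probed overnight at 4 °C with H3K4me3, H3K9me3, H3K27me3, H3K36me3 or H3K79me3 antibodies, total H3 as reference; HRP secondary, ECL detection.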

[4] = tested on: Isocitrate dehydrogenase [NADP] cytoplasmic (Homo sapiens), O75874 [R132H]; experiment: Inhibition of IDH1-R132H mutant in human MCF10A cells assessed as increase in 5-fC level at 5 uM incubated for 24 hrs by DAPI staining based fluorescence microscopy; type: cell-based; details: MCF-10A; how it was run: as §1
[5] = tested on: Isocitrate dehydrogenase [NADP] cytoplasmic (Homo sapiens), O75874 [R132H]; experiment: Inhibition of IDH1-R132H mutant in human MCF10A cells assessed as increase in 5-hmC level at 5 uM incubated for 24 hrs by DAPI staining based fluorescence microscopy; type: cell-based; details: MCF-10A; how it was run: as §1
[6] = tested on: Isocitrate dehydrogenase [NADP] cytoplasmic (Homo sapiens), O75874 [R132H]; experiment: Inhibition of IDH1-R132H mutant in human MCF10A cells assessed as decrease in histone H3 trimethylated lysine level (H3K4me3) at 5 uM incubated for 30 mins by Western blotting method; type: cell-based; details: MCF-10A; how it was run: as §2
[7] = Cytotoxicity against IDH1-R132H mutant expressing human MCF10A cells assessed as cell viability at 5 uM after 24 hrs by hemacytometer counting method; type: cell-based; details: mcf-10a
How it was run: (§3)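 Isogenic CRISPR-made IDH1 (+/+) and IDH1 (+/R132H) MCF10A cells seeded at 5.0 × 10⁴ per well, exposed to 5 μM compound, harvested at indicated times (24 h), viable cells counted by hemacytometer; mean ± standard deviation, Student t-test, n = 6.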

[8] = tested on: Isocitrate dehydrogenase [NADP] cytoplasmic (Homo sapiens), O75874 [R132H]; experiment: Inhibition of IDH1-R132H mutant in human MCF10A cells assessed as decrease in histone H3 trimethylated lysine level (H3K27me3) at 5 uM incubated for 30 mins by Western blotting method; type: cell-based; details: MCF-10A; how it was run: as §2
[9] = Cytotoxicity against IDH1 expressing human MCF10A cells assessed as cell viability at 5 uM after 24 hrs by hemacytometer counting method; type: cell-based; details: mcf-10a; how it was run: as §3
[10] = tested on: Isocitrate dehydrogenase [NADP] cytoplasmic (Homo sapiens), O75874 [R132H]; experiment: Inhibition of IDH1-R132H mutant in human MCF10A cells assessed as decrease in histone H3 trimethylated lysine level (H3K36me3) at 5 uM incubated for 30 mins by Western blotting method; type: cell-based; details: MCF-10A; how it was run: as §2
[11] = tested on: Isocitrate dehydrogenase [NADP] cytoplasmic (Homo sapiens), O75874 [R132H]; experiment: Inhibition of IDH1-R132H mutant in human MCF10A cells assessed as decrease in histone H3 trimethylated lysine level (H3K9me3) at 5 uM incubated for 30 mins by Western blotting method; type: cell-based; details: MCF-10A; how it was run: as §2
[12] = tested on: Isocitrate dehydrogenase [NADP] cytoplasmic (Homo sapiens), O75874 [R132H]; experiment: Inhibition of human IDH1 R132H mutant expressed in IPTG-induced Escherichia coli BL21 cells assessed as oxidation of NADPH to NADP+ after 5 mins by spectrophotometry; set-up: concentration or dose not given beside the values
[13] = target: Isocitrate dehydrogenase [NADP] cytoplasmic (Homo sapiens) (UniProt O75874); experiment: Inhibition of human IDH1 expressed in IPTG-induced Escherichia coli BL21 cells assessed as reduction of NADP+ to NADPH after 5 mins by spectrophotometry; set-up: concentration or dose not given beside the values
Isocitrate dehydrogenase [NADP] cytoplasmic (Homo sapiens), sequence (O75874 whole entry): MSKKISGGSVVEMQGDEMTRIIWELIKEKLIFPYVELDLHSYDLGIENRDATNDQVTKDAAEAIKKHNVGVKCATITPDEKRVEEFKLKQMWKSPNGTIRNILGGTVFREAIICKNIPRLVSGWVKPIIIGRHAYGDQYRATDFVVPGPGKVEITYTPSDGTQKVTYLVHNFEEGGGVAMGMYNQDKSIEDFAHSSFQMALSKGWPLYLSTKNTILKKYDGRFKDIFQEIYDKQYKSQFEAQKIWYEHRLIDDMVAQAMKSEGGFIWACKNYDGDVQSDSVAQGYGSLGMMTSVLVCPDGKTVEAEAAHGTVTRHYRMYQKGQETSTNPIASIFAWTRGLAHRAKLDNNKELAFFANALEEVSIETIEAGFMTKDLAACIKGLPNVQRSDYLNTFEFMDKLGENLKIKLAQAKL

Isocitrate dehydrogenase [NADP] cytoplasmic, sequence (O75874 2-414 R132H limits assumed): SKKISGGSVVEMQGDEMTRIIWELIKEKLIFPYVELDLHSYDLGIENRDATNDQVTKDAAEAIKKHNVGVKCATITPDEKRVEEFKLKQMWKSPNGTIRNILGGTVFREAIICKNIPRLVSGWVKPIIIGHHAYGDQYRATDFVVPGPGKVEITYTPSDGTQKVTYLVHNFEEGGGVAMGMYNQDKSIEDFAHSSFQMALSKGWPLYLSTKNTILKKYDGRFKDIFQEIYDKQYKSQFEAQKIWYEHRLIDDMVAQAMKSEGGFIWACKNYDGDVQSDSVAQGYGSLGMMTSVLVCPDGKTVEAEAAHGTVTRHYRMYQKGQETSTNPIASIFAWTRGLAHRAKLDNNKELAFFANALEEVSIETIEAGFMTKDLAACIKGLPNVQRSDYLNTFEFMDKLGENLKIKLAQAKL
Isocitrate dehydrogenase [NADP] cytoplasmic (Homo sapiens), O75874 [R132H], sequence (O75874 whole entry R132H): as the sequence (O75874 whole entry) above, with R132H counted along it

CC(C)=CCc1c(O)cc2oc3cc(O)c(O)c(CC=C(C)C)c3c(=O)c2c1O
Ki ([1]; read-out: Ki): 3.17 µM

COc1c(OC(=O)N2CCOCC2)cc2oc3cc(O)c(CC=C(C)C)c(O)c3c(=O)c2c1CC=C(C)C
Ki [1]: Not Active

CCN(CC)C(=O)Oc1cc2oc3cc(O)c(CC=C(C)C)c(O)c3c(=O)c2c(CC=C(C)C)c1OC
Ki [1]: Not Active

COc1cc2oc3cc(O)c(OC)c(CC=C(C)C)c3c(=O)c2c(O)c1CC=C(C)C
Ki ([1]; read-out: Ki): 12 µM

CCN(CC)C(=O)Oc1cc2oc3cc(O)c(OC)c(CC=C(C)C)c3c(=O)c2c(O)c1CC=C(C)C
Ki [1]: Not Active

COc1c(O)cc2oc3cc(O)c(CC=C(C)C)c(O)c3c(=O)c2c1CC=C(C)C [MANGOSTIN]
inhibition [2]: Active | Ki ([1]; read-out: Ki): 2.85 µM | inhibition [3]: Active | inhibition [4]: Active | inhibition [5]: Active | inhibition [6]: Active | Activity [7]: Non-toxic | inhibition [8]: Active | Activity [9]: Non-toxic | inhibition [10]: Active | inhibition [11]: Active

C=CCOc1cc2oc3cc(O)c(OC)c(CC=C(C)C)c3c(=O)c2c(O)c1CC=C(C)C
Ki [1]: Not Active

COc1ccc(-c2oc3c(CC=C(C)C)c(O[C@@H]4O[C@H](CO)[C@@H](O)[C@H](O)[C@H]4O)cc(O)c3c(=O)c2O[C@@H]2O[C@@H](C)[C@H](O)[C@@H](O)[C@H]2O)cc1
Activity [12]: 104% | Activity [13]: 90.4%

CC1(C)CC[C@]2(C)CC=C3[C@]4(C)CC[C@H]5C(C)(C)[C@@H](O)CC[C@]5(C)[C@H]4CC[C@@]3(C)[C@@H]2C1
Activity [12]: 109% | Activity [13]: 106%

O=C1C[C@@H](c2ccc(O)cc2)Oc2cc(O)cc(O)c21
Activity [12]: 109% | Activity [13]: 102%

CC(C)=CCc1c(O)cc2oc3cc(O)c(OCc4cn(CC(=O)OC(C)(C)C)nn4)c(CC=C(C)C)c3c(=O)c2c1O
Ki [1]: Not Active

C[C@H]1[C@@H](O)CC[C@@H]2[C@]1(C)CC[C@H]1[C@@]2(C)CC[C@@]2(C)[C@@H]3CC(C)(C)CC[C@]3(C)CC[C@]12C
Activity [12]: 113% | Activity [13]: 109%

CC(C)=CCc1c(O)c(CC=C(C)C)c2oc3c(O)ccc(O)c3c(=O)c2c1O
Activity [12]: 93.9% | Activity [13]: 89.9%

C=CCOc1cc2oc3cc(O)c(CC=C(C)C)c(O)c3c(=O)c2c(CC=C(C)C)c1OC
Ki ([1]; read-out: Ki): 17.4 µM

C=C1CC[C@@H]2[C@](C)(CCC[C@]2(C)C(=O)O)[C@H]1CCc1ccoc1
Activity [12]: 92.8% | Activity [13]: 100%

COc1c(O)cc2oc3cc4c(c(O)c3c(=O)c2c1CC=C(C)C)C=CC(C)(C)O4
Activity [12]: 98.7% | Activity [13]: 109%

CCCCCCCCCCCCC/C=C1/C(=O)O[C@H](C)[C@@H]1O
Activity [12]: 114% | Activity [13]: 111%

C=C(C)[C@@H]1CC[C@]2(C(=O)O)CC[C@]3(C)[C@H](CC[C@@H]4[C@@]5(C)CC[C@H](O)C(C)(C)[C@@H]5CC[C@]43C)[C@@H]12
Activity [12]: 112% | Activity [13]: 102%

CC(C)=CCc1c(O)c(CC=C(C)C)c2oc3c(O)cccc3c(=O)c2c1O
Activity [12]: 109% | Activity [13]: 92.8%

C=CCc1cc(OC)c(O)c(OC)c1
Activity [12]: 104% | Activity [13]: 101%

CC(C)CCC[C@@H](C)[C@H]1CC[C@H]2[C@@H]3CC=C4C[C@@H](O)CC[C@]4(C)[C@H]3CC[C@]12C
Activity [12]: 96.3% | Activity [13]: 105%

COc1ccc(C(=O)O[C@H]2[C@@H]3C=CO[C@@H](O[C@@H]4O[C@H](CO)[C@@H](O)[C@H](O)[C@H]4O)[C@@H]3[C@@]3(CO)O[C@@H]23)cc1O
Activity [12]: 103% | Activity [13]: 102%

— ChEMBL document CHEMBL3632508, “Discovery of α-mangostin as a novel competitive inhibitor against mutant isocitrate dehydrogenase-1” (Bioorg Med Chem Lett, 2015)
